Experimental data: ChEMBL document CHEMBL2331535, “Discovery and Biological Profiling of Potent and Selective mTOR Inhibitor GDC-0349” (ACS Med Chem Lett, 2013)
The source made the active and inactive calls. The rule behind the calls is not given here.

How the values were obtained:
[1] = test system: PC-3; assay: Antiproliferative activity against PTEN-null human PC3 cells; type: functional, cell-based
Procedure, shortened: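 PC3 prostate cancer cells (PTEN loss, PI3K-AKT-mTOR pathway activated) used for the antiproliferation assay. Activity is expressed as EC50 in nM.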

[2] = test system: Mus musculus; assay: Toxicity in NCR nude mouse xenografted with human PI3K-mutant MCF7-neo/Her2 cells assessed as body weight changes up to 80 mg/kg, po qd for 14-21 days; type: organism-based; design: dose 80 mg/kg, route oral; details: in vivo
Procedure, shortened: (§1)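 MCF7-neo/Her2 (PI3K-mutant) breast cancer xenografts in athymic mice. Compound given orally once daily at 10, 20, 30, 40, 50, 60, 70 and 80 mg/kg QD, with a vehicle group (0 mg/kg). Tumor growth inhibition was tracked, and body weight change was monitored up to the highest dose.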

[3] = Antitumor activity against PI3K-mutant human MCF7-neo/Her2 cells xenografted in po dosed NCR nude mouse assessed as tumor growth inhibition at maximum tolerated dose administered qd for 14-21 days; type: functional
Procedure, shortened: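 Athymic mice bearing MCF7-neo/Her2 breast tumour xenografts (PI3K-mutant) were given the drug orally once daily at 10, 20, 30, 40, 50, 60, 70 or 80 mg/kg, with a vehicle (0 mg/kg) group. Read-out was tumour growth inhibition across the dose range, with body weight change also tracked.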

[4] = biological target: Cytochrome P450 3A4 (Homo sapiens, UniProt P08684); assay: Time-dependent inhibition of CYP3A4 in human liver microsome using midazolam as substrate by TDI shift assay; type: ADME, microsomes
Procedure, shortened: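 CYP3A4 time-dependent inhibition shift assay in human liver microsomes with NADPH cofactor and midazolam as probe substrate. The compound was preincubated for 30 min and compared with no preincubation. A left shift of the CYP activity curve after preincubation designates the compound TDI positive.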

[5] = test system: Plasma; assay: Free plasma clearance in rat; type: ADME, cell-free
[6] = test system: Plasma; assay: Free plasma clearance in mouse; type: ADME, cell-free
[7] = In vivo clearance in mouse; type: ADME, organism-based
[8] = test system: Mus musculus; assay: Toxicity in po dosed mouse xenografted with KRas mutant, LKB1 deficient human A549 cells assessed as body weight changes administered qd in presence of MEK inhibitor, GDC-0973; type: organism-based; details: in vivo
[9] = test system: A549; assay: Antitumor activity against KRas mutant, LKB1 deficient human A549 cells xenografted in mouse assessed as tumor growth inhibition at 5 to 30 mg/kg, po qd; type: functional, organism-based
[10] = test system: A549; assay: Antitumor activity against KRas mutant, LKB1 deficient human A549 cells xenografted in po dosed mouse assessed as delay in tumor growth administered qd in presence of MEK inhibitor, GDC-0973; type: functional, organism-based
[11] = Dissociation constant, pKa of the compound; type: physicochemical
[12] = test system: 786-0; assay: Antitumor activity against VHL mutant human 786-0 cells xenografted in po dosed nu/nu mouse assessed as tumor growth inhibition administered qd for 14-21 days; type: functional, organism-based
[13] = test system: PC-3; assay: Antitumor activity against PTEN-null human PC3 cells xenografted in po dosed NCR nude mouse assessed as tumor growth inhibition administered qd for 14-21 days; type: functional, organism-based
[14] = test system: Homo sapiens; assay: Antitumor activity against PI3K-mutant human MCF7-neo/Her2 cells xenografted in po dosed NCR nude mouse assessed as tumor growth inhibition administered qd for 14-21 days; type: functional, organism-based; procedure, shortened: as §1
[15] = test system: Homo sapiens; assay: Decrease in phosphorylation of Akt at Ser473 in PI3K-mutant human MCF7-neo/Her2 cells xenografted in NCR nude mouse at 25 to 100 mg/kg, po; type: functional, organism-based
[16] = test system: Homo sapiens; assay: Decrease in phosphorylated 4-EBP1 level in PI3K-mutant human MCF7-neo/Her2 cells xenografted in NCR nude mouse at 25 to 100 mg/kg, po; type: functional, organism-based
[17] = test system: Homo sapiens; assay: Antitumor activity against PI3K-mutant human MCF7-neo/Her2 cells xenografted in po dosed NCR nude mouse assessed as tumor growth inhibition administered once daily for 14-21 days

Cytochrome P450 3A4, sequence (P08684 whole entry): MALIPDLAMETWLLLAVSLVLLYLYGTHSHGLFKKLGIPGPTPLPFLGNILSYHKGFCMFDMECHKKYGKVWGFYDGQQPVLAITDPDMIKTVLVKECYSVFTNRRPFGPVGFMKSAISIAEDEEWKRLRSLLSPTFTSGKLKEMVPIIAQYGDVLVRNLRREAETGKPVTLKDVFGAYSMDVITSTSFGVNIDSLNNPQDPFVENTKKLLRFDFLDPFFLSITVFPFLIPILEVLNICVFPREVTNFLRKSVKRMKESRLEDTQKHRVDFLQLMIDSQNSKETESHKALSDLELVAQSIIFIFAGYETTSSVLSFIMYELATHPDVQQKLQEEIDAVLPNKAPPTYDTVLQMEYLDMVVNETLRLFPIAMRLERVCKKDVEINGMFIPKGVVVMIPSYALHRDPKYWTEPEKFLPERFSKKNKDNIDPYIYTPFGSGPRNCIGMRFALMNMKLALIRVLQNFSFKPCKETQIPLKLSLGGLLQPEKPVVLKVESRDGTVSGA

C[C@H]1COCCN1c1nc(-c2ccc(Nc3nn(C)c(=O)[nH]3)cc2)nc2c1CCN(c1ncccn1)C2
EC50 [1]: 139 nM

CCNC(=O)Nc1ccc(-c2nc3c(c(N4CCOC[C@@H]4C)n2)CCN(C2COC2)C3)cc1.CS(=O)(=O)O
Activity [2]: < 10%
TGI [3]: 99%

CCNC(=O)Nc1ccc(-c2nc3c(c(N4CCOC[C@@H]4C)n2)CCN(c2nccn2C)C3)cc1
IC50 [4]: > 10000 nM

CCNC(=O)Nc1ccc(-c2nc3c(c(N4CCOC[C@@H]4C)n2)CCN(c2ncc(F)cn2)C3)cc1
IC50 [4]: 1400 nM

O=c1cccc(Nc2ccc(-c3nc4c(c(N5CCOCC5)n3)CCN(c3ncccn3)C4)cc2)[nH]1
EC50 [1]: 1300 nM

CCNC(=O)Nc1ccc(-c2nc3c(c(N4CCOC[C@@H]4C)n2)CCN(c2ncccn2)C3)cc1
CL free [5]: 1538 mL/min/kg
CL free [6]: 1818 mL/min/kg
EC50 [1]: 147 nM

CCNC(=O)Nc1ccc(-c2nc3c(c(N4CCOC[C@@H]4C)n2)CCN(c2cc(C)ncn2)C3)cc1
IC50 [4]: 8400 nM

C[C@H]1COCCN1c1nc(-c2ccc(Nc3nccc(=O)[nH]3)cc2)nc2c1CCN(c1ncccn1)C2
clearance [7]: 78 mL/min/kg
EC50 [1]: 25 nM

O=C(NCCF)Nc1ccc(-c2nc3c(c(N4CCOCC4)n2)CCN(c2ncccn2)C3)cc1
EC50 [1]: 58 nM

CCNC(=O)Nc1ccc(-c2nc3c(c(N4CCOC[C@@H]4C)n2)CCN(c2ccnc(C)n2)C3)cc1
IC50 [4]: 3300 nM

CS(=O)(=O)N1CCN(Cc2cc3nc(-c4cccc5[nH]ncc45)nc(N4CCOCC4)c3s2)CC1 [PICTILISIB]
Activity [8]: Non-toxic
TGI [9]: Active
TGI [10]: Active

CCNC(=O)Nc1ccc(-c2nc3c(c(N4CCOC[C@@H]4C)n2)CCN(C2COC2)C3)cc1 [RG-7603]
Activity [8]: Non-toxic
CL free [5]: 171 mL/min/kg
CL free [6]: 100 mL/min/kg
pKa [11]: 5

CCNC(=O)Nc1ccc(-c2nc3c(c(N4CCOCC4)n2)CCN(c2ncccn2)C3)cc1
EC50 [1]: 310 nM

CCNC(=O)Nc1ccc(-c2nc3c(c(N4CCOC[C@@H]4C)n2)CCN(C2COC2)C3)cc1
TGI [9]: Active
TGI [10]: Active
TGI [12]: Active
TGI [13]: Active
inhibition [14]: Dose-dependent effect
inhibition [15]: Active
inhibition [16]: Active
TGI [17]: Active

CCNC(=O)Nc1ccc(-c2nc3c(c(N4CCOC[C@@H]4C)n2)CCN(C(C)C)C3)cc1
IC50 [4]: > 10000 nM
pKa [11]: 7.6

CCNc1c(Nc2ccc(-c3nc4c(c(N5CCOC[C@@H]5C)n3)CCN(c3ncccn3)C4)cc2)c(=O)c1=O
EC50 [1]: 667 nM
